Bioassay records from PubChem BioAssay.
Rows were chosen to be rich in hits. Some 2.5% of all compounds tested hit in one or more screens of this group.
MC4R barr agon: human MC4R agonism via beta-arrestin; P32245; activation, % at 8.9 µM; U2OS MC4R beta-arrestin complementation, luminescence; percent of melanotan II response, DMSO zero; AID 540308; 360,000 compounds, 0.98% hits;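 active = activation above a per-plate cutoff, the mean activation of sample wells on that plate plus 3 SD, cut at about 8% in these data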
MC4R antagonist: human MC4R antagonism in cAMP assay; P32245; inhibition, % at 6.5 µM; MC4R-expressing cells, MTII-stimulated cAMP, LANCE TR-FRET; 360,000 compounds, 0.48% hits;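 active = inhibition above its plate's cutoff, the mean of tested wells on that plate plus 3 SD, cut at about 29% in these data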;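 also: 0% = Melanotan II alone and 100% = Melanotan II plus saturating MCL0020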
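material = U2OS cells stably expressing human melanocortin 4 receptor (MC4R) | also added = Melanotan II challenge | dosing = single nominal compound dose of 6.5 µM | detection = TR-FRET with Eu-cAMP and labeled anti-cAMP, 671 nm | replication = singlicate | timing = compound 30 min, challenge 1 h, detection 1 h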
PG9 Ab binder: PG9 antibody binding by small molecule; TR-FRET gp120-PG9 antibody binding; inhibition, % at 6.7 µM; 360,000 compounds, 0.43% hits; in the data active = inhibition above about 8.5%
NTR1 ag: agonists of human neurotensin receptor NTR1. 330,000 compounds, 0.17% hits. P30989. NTR1-U2OS beta-arrestin-GFP spot imaging, agonist mode. activation, % at 20 µM;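 active = activation at or above 40% of the spot to cytoplasm intensity ratio, with at least 20 cells analyzed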;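 also: 0% = DMSO without peptide and 100% = 100 nM NTR1 peptide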
Target sequence (P30989 whole entry, looked up): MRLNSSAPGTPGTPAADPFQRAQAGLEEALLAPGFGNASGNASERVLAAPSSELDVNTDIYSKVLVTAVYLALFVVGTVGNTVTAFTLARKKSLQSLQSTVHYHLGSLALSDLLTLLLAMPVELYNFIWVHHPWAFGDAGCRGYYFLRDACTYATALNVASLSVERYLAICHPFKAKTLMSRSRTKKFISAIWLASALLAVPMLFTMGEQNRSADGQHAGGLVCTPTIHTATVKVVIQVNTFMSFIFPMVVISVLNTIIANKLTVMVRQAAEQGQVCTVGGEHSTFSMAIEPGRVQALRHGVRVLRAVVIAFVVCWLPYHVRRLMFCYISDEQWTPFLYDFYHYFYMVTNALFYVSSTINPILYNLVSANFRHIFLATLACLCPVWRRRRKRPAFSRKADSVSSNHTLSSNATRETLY
NR1D1 modulator: modulators of human Rev-erb alpha DNA binding; P20393; Rev-erbα–FITC-DNA binding, fluorescence polarization, 90 min; activity, % at 10 µM; 370,000 compounds, 0.79% hits; AID 1259318;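 active = activity above about 14%, limit read from the data; passing the limit was not always enough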;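 also: 0% = DMSO wells with 35 nM protein and 100% = DMSO wells with 750 nM protein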
PG9 binder conf: confirmation of small molecules binding HIV-1 gp120 antibody PG9; TR-FRET PG9 antibody binding, biochemical; inhibition, % at 6.7 µM; shares compounds with PG9 Ab binder; 1,500 compounds, 90% hits; in the data active = inhibition above about 9%
PGV04 Ab binding: PGV04 control antibody binding, counter-screen | shares compounds with PG9 Ab binder | TR-FRET PGV04 antibody-gp120 binding, biochemical | inhibition, % at 6.7 µM | 1,500 compounds, 95% hits; in the data active = inhibition above about 9.5%
NR1D1 mod conf: Rev-erb alpha (human) modulation, hit confirmation; 3,000 compounds, 61% hits; shares compounds with NR1D1 modulator; AID 1259319; activation, % at 25 µM; Rev-erb alpha FITC-DNA binding, fluorescence polarization, 90 min;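 active = activation at or above a set limit, or at least 3 SD above the negative control mean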;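 also: 0% = 35 nM protein with DMSO and 100% = 750 nM protein high control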
RORg DNA counter: RORgamma DNA-binding activity, dose-response counter-screen; IC50, µM; AID 1259320; shares compounds with NR1D1 modulator; 910 compounds, 8% hits; purified RORgamma protein-FITC-DNA binding, fluorescence polarization;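 active = Compounds whose fitted half-maximal concentration for disrupting protein-DNA binding is below 10 micromolar; the record names Rev-erb in its text, so the target is in doubt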
The depositor's hits bear a star; i = inactive; x = no result given.

SMILES	MC4R barr agon	MC4R antagonist	PG9 Ab binder	NTR1 ag	NR1D1 modulator	PG9 binder conf	PGV04 Ab binding	NR1D1 mod conf	others
Cc1ccc2cc(/C=C(\C#N)C(N)=O)c(N3CCCCC3)nc2c1	0	8	0	5	4	x	x	x
CCOc1ccccc1N(C)S(=O)(=O)c1ccc2[nH]cc(C(=O)N(CCOC)CCOC)c(=O)c2c1	-2	3	3	-1	-5	x	x	x
CC(C)CCNC(=O)c1cc2c(=O)[nH]c3ccccc3c2s1	-2	8	10.0*	0	30*	17*	21*	22*
COC(=O)c1cc(Cl)c(NC(=O)c2cc3ccccc3o2)cc1OC	1	-5	8.7*	2	28*	5	38*	0
CCc1ccc2[nH]c3nc(C)cc(C)c3c(=O)c2c1	-1	-12	25*	0	30*	16*	23*	25*
COc1ccc(-c2cc(-c3ccc(Br)cc3)nc3ncnn23)cc1OC	7	1	13*	1	25*	12*	20*	8
Oc1nc(Nc2ccccc2)sc1/C=C1\C=Nc2ccccc21	5	16	-2	16	6	x	x	x
O=C(O)c1cc(-c2ccc(-c3c(-c4ccc5c(c4)OCO5)noc3-c3ccsc3)cc2)nc2ccccc12	-2	-6	0	x	3	x	x	x
O=C(Nc1nc2ccc(S(=O)(=O)N3CCOCC3)cc2s1)c1cccs1	-1	14	-1	2	4	x	x	x
COc1ccc(-c2cc(-c3ccccc3)nc3ncnn23)cc1	-1	13	-1	3	-1	x	x	x
COc1cccc(C(=O)Nc2nnc(S(=O)(=O)Nc3cccc(C)c3)s2)c1	1	9	1	0	-3	x	x	x
CCOC(=O)c1nn(-c2ccc(Cl)cc2)c2nc(CC)c(C#N)c(=O)n12	0	4	16*	5	33*	20*	25*	6
CCOC(=O)/C(C#N)=C/c1cc2ccccc2nc1N1CCCCC1	-1	4	27*	13	43*	25*	30*	43*	RORg DNA counter=>40
N#CC1CCN(c2nc(-c3ccc(Br)cc3)cs2)CC1	x	x	x	x	3	x	x	x
O=C(NC1CCCCN(Cc2ccc(Cl)cc2)C1=O)C(c1ccccc1)c1ccccc1 (stereo not drawn)	x	x	x	x	7	x	x	x
CC(C)C[C@@H]1COc2cc(Br)ccc2S(=O)(=O)N1Cc1cn(Cc2ccc(Cl)cc2)nn1	x	x	x	x	-4	x	x	x
O=C(Nc1ccc2c(c1)C(=O)NC2=O)c1cc(Cl)ccc1Cl	0	8	9.5*	4	144*	10*	15*	121*	RORg DNA counter=>40
FC(F)(F)c1ccccc1CN1CCCc2nc(-c3ccc(Br)cc3)ccc21	x	x	-2	x	9	x	x	x
C#CCn1c(=NC(=O)c2ccc(Br)s2)sc2cccc(OC)c21	4	19	11*	10	27*	15*	26*	43*	RORg DNA counter=i
CCc1ccc(Nc2nc3ccccc3c(=O)s2)cc1	-1	-3	-2	2	7	x	x	x
Cc1ccsc1C(=O)Nc1ccc(O)c(-c2nc3ccccc3s2)c1	6	0	51*	7	450*	58*	78*	354*	RORg DNA counter=>40
CCc1ccccc1NC(=O)c1nnn(CC(=O)Nc2cccc(C)c2C)c1N	0	-5	41*	-4	35*	41*	48*	42*
Cn1cc(C2NC(=O)c3ccccc3N2)c2ccccc21 (stereo not drawn)	-1	-6	20*	x	25*	9.9*	22*	18*
Cc1ccccc1NC(=O)CSc1nnc(-c2ccccc2)n1-c1ccccc1	-1	12	37*	0	37*	4	6	21*
CN1CCN(Cc2nc3ccccc3c(=O)n2Cc2nc(-c3cccc([N+](=O)[O-])c3)cs2)CC1	1	15	-1	3	5	x	x	x
SMILES	MC4R barr agon	MC4R antagonist	PG9 Ab binder	NTR1 ag	NR1D1 modulator	PG9 binder conf	PGV04 Ab binding	NR1D1 mod conf	others
COc1ccccc1CNc1ncnc2cc(Cl)ccc12	0	4	90*	x	180*	91*	93*	137*	RORg DNA counter=i
Cc1nc2ccc3nc(NC(=O)c4ccc5c(c4)OCCO5)sc3c2s1	-1	12	35*	0	78*	27*	56*	39*	RORg DNA counter=>40
Cn1cc(Br)c(C(=O)N/N=C/c2cccc(OC3CSC3)c2)n1	-2	4	-2	2	-1	x	x	x
O=C(CSc1nc2ccccc2c(=O)n1-c1ccc(F)cc1)NCc1ccco1	1	17	x	0	1	x	x	x
CCOC(=O)N1CCN(C(=O)c2c[nH]c3ccc(S(=O)(=O)N(C)c4ccc(F)cc4)cc3c2=O)CC1	-2	-2	7	1	4	x	x	x
Cc1ccc(-n2c(SCC(=O)Nc3ccccc3-c3ccccc3)nnc2-c2ccccc2)cc1	x	x	x	x	-5	x	x	x
Cc1cc(C)c2nc(SCC(=O)N3CC(=O)Nc4ccccc43)c(C#N)cc2c1	-1	5	13*	2	98*	11*	24*	64*	RORg DNA counter=>40
COc1cccc(C(=O)Nc2nnc(-c3ccc(OC)cc3OC)s2)c1	1	10	31*	22	32*	31*	41*	15
COc1ccc(/C=N\NC(=O)CN2CCN(Cc3ccccc3)CC2)cc1OCc1ccccc1	x	x	x	x	-2	x	x	x
Cc1sc2ncnc(N3CCC(C(=O)Nc4nnc(CC(C)C)s4)CC3)c2c1C	1	13	14*	10	17*	42*	54*	12
O=c1[nH]c(SCCOc2ccccc2)nc2ccccc12	-1	0	40*	12	46*	33*	52*	25*
O=C(Nc1ccc2c(c1)C(=O)NC2=O)c1ccc(Cl)s1	2	0	-3	3	4	x	x	x
O=C1c2cccc3cccc(c23)C(=O)N1OS(=O)(=O)c1ccccc1	2	0	28*	0	59*	28*	62*	10
Fc1cccc2sc(Nc3nc4ccccc4s3)nc12	1	10	14*	9	40*	13*	29*	35*	RORg DNA counter=>40
CCOC(=O)c1nn(-c2ccc(OCC)cc2)c2nc(CC(C)C)c(C#N)c(=O)n12	1	6	0	10	15	x	x	x
O=C(CNC(=O)c1sc2ccccc2c1Cl)Nc1ccccc1F	-1	3	12*	1	44*	17*	32*	10
COCC(=O)N1CCC(C(=O)NCC2COc3ccccc3O2)CC1 (stereo not drawn)	x	x	x	x	-4	x	x	x
